# Tests used:
# [1] = biological target: T1, Thromboxane A2 receptor (Homo sapiens, UniProt P21731); assay: Displacement of radioligand from prostanoid TP receptor expressed in HEK293 cells by competitive binding assay; assay type: cell-based
# T1 sequence (P21731 whole entry): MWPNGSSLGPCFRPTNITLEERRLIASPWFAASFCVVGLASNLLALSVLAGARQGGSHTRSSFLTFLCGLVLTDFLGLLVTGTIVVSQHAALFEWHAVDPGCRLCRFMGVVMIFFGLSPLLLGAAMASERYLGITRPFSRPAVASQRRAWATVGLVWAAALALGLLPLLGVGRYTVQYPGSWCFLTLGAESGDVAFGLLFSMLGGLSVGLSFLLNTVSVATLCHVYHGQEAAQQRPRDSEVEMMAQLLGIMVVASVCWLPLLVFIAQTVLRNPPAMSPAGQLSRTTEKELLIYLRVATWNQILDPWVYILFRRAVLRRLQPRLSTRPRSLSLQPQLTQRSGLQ
# [2] = biological target: T2, Prostaglandin D2 receptor (Homo sapiens, UniProt Q13258); assay: Displacement of radioligand from prostanoid DP receptor expressed in HEK293 cells by competitive binding assay; assay type: cell-based
# T2 sequence (Q13258 whole entry): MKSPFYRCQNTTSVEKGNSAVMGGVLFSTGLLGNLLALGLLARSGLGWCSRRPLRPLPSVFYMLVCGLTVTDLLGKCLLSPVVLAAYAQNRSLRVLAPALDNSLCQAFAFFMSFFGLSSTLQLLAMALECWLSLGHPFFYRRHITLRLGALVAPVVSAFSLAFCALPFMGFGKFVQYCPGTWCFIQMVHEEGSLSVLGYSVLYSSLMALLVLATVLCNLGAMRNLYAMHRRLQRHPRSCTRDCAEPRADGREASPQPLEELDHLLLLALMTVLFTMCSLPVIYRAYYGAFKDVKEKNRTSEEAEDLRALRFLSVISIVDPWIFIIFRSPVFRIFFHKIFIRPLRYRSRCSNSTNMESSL
# [3] = biological target: T3, Prostaglandin D2 receptor 2 (Homo sapiens, UniProt Q9Y5Y4); assay: Displacement of radioligand from human CRTH2 expressed in HEK293 cells by competitive binding assay; assay type: cell-based
# T3 sequence (Q9Y5Y4 whole entry): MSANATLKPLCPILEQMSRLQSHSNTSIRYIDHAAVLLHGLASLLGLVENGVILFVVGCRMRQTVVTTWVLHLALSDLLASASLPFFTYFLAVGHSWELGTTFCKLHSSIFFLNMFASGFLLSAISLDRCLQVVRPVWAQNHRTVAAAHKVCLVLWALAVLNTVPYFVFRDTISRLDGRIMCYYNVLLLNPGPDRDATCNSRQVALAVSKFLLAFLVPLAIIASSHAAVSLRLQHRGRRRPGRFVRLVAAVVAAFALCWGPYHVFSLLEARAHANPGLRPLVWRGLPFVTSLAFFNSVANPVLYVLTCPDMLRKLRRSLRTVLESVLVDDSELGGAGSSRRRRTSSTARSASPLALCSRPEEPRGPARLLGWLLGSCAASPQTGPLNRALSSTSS
# Procedure, shortened: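 Radioligand competition binding on membranes from HEK293 (EBNA) cells stably expressing hCRTH2, in 10 mM HEPES/KOH. Mean of two or more experiments.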
# [4] = biological target: T3, Prostaglandin D2 receptor 2; assay: Antagonist activity at human CRTH2 expressed in HEK293 cells assessed as inhibition of forskolin-induced increase intracellular [125I]cAMP level by scintillation proximity assay; assay type: functional, cell-based
# Procedure, shortened: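 Intracellular cAMP measured by ¹²⁵I-cAMP scintillation proximity assay in Hank's balanced salt solution with 25 mM HEPES and forskolin. Values are the mean of two or more experiments.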
# [5] = biological target: Cytochrome P450 2C9 (Homo sapiens, UniProt P11712); assay: Inhibition of CYP2C9; assay type: ADME
# Procedure, shortened: (§1)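 CYP2C9 and CYP3A4 inhibition IC50 values, averaged over at least two experiments.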
# [6] = Bioavailability in Sprague-Dawley rat at 5 mg/kg, po and 1 mg/kg, iv; assay type: ADME, organism-based; settings: in vivo
# Procedure, shortened: (§2)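 Rats dosed PO at 5 mg/kg (5 mL/kg) in 0.5% methocel and IV at 1 mg/kg (1 mL/kg) in 60% PEG 200; n = 2.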
# [7] = Half life in Sprague-Dawley rat at 5 mg/kg, po and 1 mg/kg, iv; assay type: ADME, organism-based; settings: in vivo; procedure, shortened: as §2
# [8] = biological target: Cytochrome P450 3A4 (Homo sapiens, UniProt P08684); assay: Inhibition of CYP3A4; assay type: ADME; procedure, shortened: as §1
# [9] = Volume of distribution in Sprague-Dawley rat at 5 mg/kg, po and 1 mg/kg, iv; assay type: ADME, organism-based; settings: in vivo; procedure, shortened: as §2
# [10] = Clearance in Sprague-Dawley rat at 5 mg/kg, po and 1 mg/kg, iv; assay type: ADME, organism-based; settings: in vivo; procedure, shortened: as §2
# [11] = test system: Rattus norvegicus; assay: (§3) Bioavailability in Sprague-Dawley rat at 1 mg/kg, iv; assay type: ADME, organism-based; settings: in vivo
# [12] = as §3; assay type: ADME, organism-based; settings: Sprague-Dawley, in vivo
# Cytochrome P450 3A4, sequence (P08684 whole entry): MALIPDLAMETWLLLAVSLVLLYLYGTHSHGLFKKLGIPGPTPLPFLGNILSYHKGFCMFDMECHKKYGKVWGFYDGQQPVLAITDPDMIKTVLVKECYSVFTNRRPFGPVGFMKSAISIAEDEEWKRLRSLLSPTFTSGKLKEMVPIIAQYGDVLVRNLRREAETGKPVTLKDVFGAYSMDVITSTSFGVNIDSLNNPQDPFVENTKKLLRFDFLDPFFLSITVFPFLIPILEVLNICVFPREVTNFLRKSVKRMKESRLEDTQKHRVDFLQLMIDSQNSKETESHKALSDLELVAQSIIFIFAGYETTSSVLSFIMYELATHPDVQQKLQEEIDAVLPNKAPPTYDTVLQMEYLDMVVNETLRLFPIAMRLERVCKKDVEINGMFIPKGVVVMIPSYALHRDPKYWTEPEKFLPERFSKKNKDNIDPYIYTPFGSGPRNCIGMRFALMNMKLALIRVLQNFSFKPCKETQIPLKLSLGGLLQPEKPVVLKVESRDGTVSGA
# Cytochrome P450 2C9, sequence (P11712 whole entry): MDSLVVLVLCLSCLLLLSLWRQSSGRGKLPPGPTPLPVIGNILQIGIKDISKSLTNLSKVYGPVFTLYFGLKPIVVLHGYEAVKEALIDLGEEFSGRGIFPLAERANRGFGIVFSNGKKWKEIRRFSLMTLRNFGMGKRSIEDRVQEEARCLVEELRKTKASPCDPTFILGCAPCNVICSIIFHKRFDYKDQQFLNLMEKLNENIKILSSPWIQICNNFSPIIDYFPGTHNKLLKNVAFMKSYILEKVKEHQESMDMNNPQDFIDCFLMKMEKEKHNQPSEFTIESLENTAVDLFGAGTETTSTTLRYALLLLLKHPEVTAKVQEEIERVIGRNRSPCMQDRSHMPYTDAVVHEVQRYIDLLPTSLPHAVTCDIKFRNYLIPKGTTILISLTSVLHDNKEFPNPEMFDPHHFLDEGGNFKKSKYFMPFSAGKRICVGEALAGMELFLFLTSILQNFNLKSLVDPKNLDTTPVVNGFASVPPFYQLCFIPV
SMILES,Ki [1],Ki [2],Ki [3],IC50 [4],IC50 [5],bioavailability [6],half-life [7],IC50 [8],Vd [9],clearance [10],F [11],bioavailability [12]
CN([C@@H]1CCc2c(CC(=O)O)c3cnccc3n2C1)S(=O)(=O)c1ccc(F)cc1,> 6.8 µM,> 3.4 µM,6.72 µM,–,–,–,–,–,–,–,–,–
CN([C@@H]1CCc2c(CC(=O)O)c3ccncc3n2C1)S(=O)(=O)c1ccc(F)cc1,> 22 µM,> 12 µM,0.139 µM,0.351 µM,–,–,–,–,–,–,–,–
CN([C@@H]1CCc2c(CC(=O)O)c3cccnc3n2C1)S(=O)(=O)c1ccc(F)cc1,> 22 µM,> 47 µM,0.0033 µM,0.0034 µM,> 50 µM,50%,7.5 h,> 50 µM,0.23 L/kg,0.024 L/h/kg,–,–
CN([C@@H]1CCc2c(CC(=O)O)c3ccc(Cl)nc3n2C1)S(=O)(=O)c1ccc(F)cc1,> 27 µM,> 18 µM,0.0018 µM,0.0032 µM,–,–,–,–,–,–,–,–
CN([C@@H]1CCc2c(CC(=O)O)c3ccc(-c4ccc(F)cc4)nc3n2C1)S(=O)(=O)c1ccc(F)cc1,> 1 µM,> 3.8 µM,0.0019 µM,0.0036 µM,–,–,–,–,–,–,–,–
C[C@@H](C(=O)N(C)[C@@H]1CCc2c(CC(=O)O)c3cccnc3n2C1)c1ccc(F)cc1,> 71 µM,> 38 µM,0.0034 µM,0.0057 µM,> 50 µM,84%,4 h,> 50 µM,0.67 L/kg,0.216 L/h/kg,–,–
C[C@H](C(=O)N(C)[C@@H]1CCc2c(CC(=O)O)c3cccnc3n2C1)c1ccc(F)cc1,> 22 µM,> 12 µM,0.0211 µM,0.0738 µM,–,–,–,–,–,–,–,–
CN(C(=O)C(C)(C)c1ccc(F)cc1)[C@@H]1CCc2c(CC(=O)O)c3cccnc3n2C1,> 21 µM,> 10 µM,0.0047 µM,0.0035 µM,–,–,1.9 h,–,1.54 L/kg,1.26 L/h/kg,156%,–
CN(C(=O)C1(c2ccc(F)cc2)CC1)[C@@H]1CCc2c(CC(=O)O)c3cccnc3n2C1,> 6.8 µM,> 3.7 µM,0.0036 µM,0.0075 µM,–,63%,3.1 h,–,2.2 L/kg,0.72 L/h/kg,–,–
CN(C(=O)C1(c2ccc(F)cc2)CC1(C)C)[C@@H]1CCc2c(CC(=O)O)c3cccnc3n2C1 (stereo partly specified),> 7.2 µM,> 4 µM,0.0051 µM,0.0044 µM,–,–,–,–,–,–,–,–
CN(C(=O)C1(c2ccc(F)cc2)CCC1)[C@@H]1CCc2c(CC(=O)O)c3cccnc3n2C1,> 7.2 µM,> 4 µM,0.0034 µM,0.0047 µM,–,20%,2.1 h,–,4.58 L/kg,1.68 L/h/kg,–,–
CN(C(=O)C1(c2ccc(F)cc2)CCCC1)[C@@H]1CCc2c(CC(=O)O)c3cccnc3n2C1,> 7.2 µM,> 4 µM,0.0039 µM,0.0045 µM,–,38%,11.6 h,–,1.72 L/kg,1.08 L/h/kg,–,–
CN(C(=O)C1(c2ccc(F)cc2)CCOCC1)[C@@H]1CCc2c(CC(=O)O)c3cccnc3n2C1,> 7.2 µM,> 4 µM,0.0115 µM,0.007 µM,–,–,–,–,–,–,–,–
CN([C@@H]1CCc2c(CC(=O)O)c3ncccc3n2C1)S(=O)(=O)c1ccc(F)cc1,> 7 µM,> 1.3 µM,7.19 µM,–,–,–,–,–,–,–,–,–
CN([C@@H]1CCc2c(CC(=O)O)c3ccccc3n2C1)S(=O)(=O)c1ccc(F)cc1 [MK-7246],–,–,–,–,–,–,4.1 h,–,1.15 L/kg,0.234 L/h/kg,–,138%

# Reference: ChEMBL document CHEMBL1641461, “Azaindoles as potent CRTH2 receptor antagonists” (Bioorg Med Chem Lett, 2011)
